Source: ChEMBL document CHEMBL3992568, “Discovery of Antimalarial Azetidine-2-carbonitriles That Inhibit P. falciparum Dihydroorotate Dehydrogenase” (ACS Med Chem Lett, 2017)

Experiments:
Mus musculus = assay: Dose normalized AUC (0 to infinity) in CD-1 mouse at 5 mg/kg, po administered as single dose; format: ADME, organism-based; conditions: in vivo
[1] = Initial concentration in CD-1 mouse at 1 mg/kg, iv or 5 mg/kg, po administered as single dose; format: ADME, organism-based; conditions: in vivo
Summary of the method: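 Female CD-1 mice, single dose. Oral formulation: 70% PEG300/30% (5% dextrose in water) at 0.5 mg/mL. Intravenous formulation: 5% DMSO/10% cremophor/85% water at 0.25 mg/mL. Parameters from non-compartmental analysis.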

AUC/dose (Mus musculus): > 54.3 µM·h
C0 [1]: 4.9 µM
Structure (SMILES): CCCNC(=O)N1[C@H](C#N)[C@H](c2ccc(-c3ccc(C(F)(F)F)c(C(F)(F)F)c3)cc2)[C@H]1CO
